Bioassay records: PubChem, The Scripps Research Institute Molecular Screening Center
An excerpt weighted towards active compounds, which were near 4.6% of everything screened.
OX1R antag-1: OX1R (human) antagonism | AID 485270 | 330,000 compounds, 1.8% hits | inhibition, % at 6.6 µM | OX1R-expressing cells, FRET antagonist read-out; in the data active = inhibition mostly above about 38%, no sharp cut-off; inactive = mostly below about 40%
TAAR1 antagonist: antagonists of human TAAR1 | 360,000 compounds, 1.5% hits | CHO RD-HGA16 TAAR1, Fluo-8 calcium fluorescence, antagonist | AID 624466 | Q96RJ0 | inhibition, % at 3 µM;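 active = inhibition above a per-plate cutoff, the mean inhibition of test compounds on that plate plus 3 SD, cut at about 49% in these data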
Target sequence (Q96RJ0 whole entry, looked up): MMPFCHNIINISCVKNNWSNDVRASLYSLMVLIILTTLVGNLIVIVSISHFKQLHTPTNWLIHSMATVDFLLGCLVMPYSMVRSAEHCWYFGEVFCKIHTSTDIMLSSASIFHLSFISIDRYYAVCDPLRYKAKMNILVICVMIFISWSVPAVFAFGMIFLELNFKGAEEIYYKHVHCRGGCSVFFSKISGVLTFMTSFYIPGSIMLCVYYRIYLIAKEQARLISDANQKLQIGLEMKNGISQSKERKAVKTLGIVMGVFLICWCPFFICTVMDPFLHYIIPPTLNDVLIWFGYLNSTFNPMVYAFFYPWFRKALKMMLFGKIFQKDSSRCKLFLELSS
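System: CHO RD-HGA16 cells bearing hTAAR1. Reagent: EC80 β-phenethylamine stimulus. Schedule: seeding 17-24 h prior, 75-min 37 °C, 30-min RT dye loading. Signal: Fluo-8 intracellular calcium dye fluorescence, real-time kinetic reads. Read-out: % inhibition from peak post-agonist over basal fluorescence ratio. Benchmarks: vehicle wells and EC80 agonist wells. Replicates: n of 1.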
GPR7 antagonist: human neuropeptides B/W receptor 1 antagonism | P48145 | GPR7-expressing cells, fluorescence antagonist assay | inhibition, % at 4.4 µM | 290,000 compounds, 1.1% hits | AID 1861; in the data active = inhibition above about 16%, passing the limit was not always enough;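 note: cells stimulated with the agonist NPW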
CHO parental Ca: counter-screen for OX1R antagonists: effect in parental CHO cells | parental CHO-K1, ATP-induced calcium, Fluo-8 fluorescence | inhibition, % at 5.6 µM | 330,000 compounds, 0.63% hits | AID 463079;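 active = inhibition above that plate's mean sample inhibition plus 3 SD, cut at about 26% in these data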
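Material: Parental CHO cells | Reagent: ATP | Compound dosing: Single nominal dose of 5.6 µM per compound | Detection: Intracellular calcium via Fluo-8 no-wash fluorescent dye | Read-out: % inhibition of ATP-induced calcium mobilization | Benchmarks: Low control ATP plus DMSO, high control DMSO only | Replicates: Singlicate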
OX1R antag-2: antagonists of human orexin 1 receptor; O43613; CHO/OX1R cells, Fluo-8 calcium fluorescence, orexin A; inhibition, % at 5 µM; 330,000 compounds, 0.43% hits;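 active = inhibition above its plate's threshold, mean inhibition of all tested compounds on the plate plus 3 SD, cut at about 37% in these data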
TAAR1 agonist: agonists of human TAAR1; activation, % at 3 µM; 360,000 compounds, 0.99% hits; CHO RD-HGA16 TAAR1, Fluo-8 calcium fluorescence; vehicle wells 0%, saturating PEA agonist 100%;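 active = activation above the mean activation of all test compounds in the run plus 3 SD, cut at about 38% in these data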
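Repeats: no replicates (n 1) | Material: CHO-derived RD-HGA16 cells with stable Gα16 and human TAAR1 | Technique: Kinetic Fluo-8 calcium fluorescence | Schedule: 17-24 h seeding, 75 min 37 °C dye, 30 min RT | Evaluation: % activation from peak over basal fluorescence ratio, DMSO-to-PEA scaled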
Numbers stand for hits; i = inactive; nt = not tested or not shown.

SMILES	OX1R antag-1	TAAR1 antagonist	GPR7 antagonist	CHO parental Ca	OX1R antag-2	TAAR1 agonist
O=C(c1ccccn1)N1CCCC(N2CCN(Cc3ccc4c(c3)OCO4)CC2)C1 (stereo unspecified)	i	i	i	i	i	i
Cc1c(C2(O)CCCCC2)[nH]c2cc(C(F)(F)F)ccc12	71.3	i	nt	64.7	91.2	i
COC(=O)c1sc2nc(C)cc(C)c2c1N	i	i	i	i	i	i
COc1ccc(-c2cn3cc(Cl)ccc3n2)cc1OC	45	i	i	i	i	i
Cc1c(OCC(=O)NCc2ccncc2)ccc2c3c(c(=O)oc12)CCC3	i	i	i	i	i	i
Cc1cccc2cc(C#N)c(SCC(=O)N3CC(=O)Nc4ccccc43)nc12	71	i	i	i	i	i
Cc1cc(NC(=O)c2c(F)cccc2Cl)n(-c2nc3ccccc3[nH]2)n1	i	50	i	i	i	i
CCOC(=O)Nc1ccc(C(N)=O)cc1	i	i	i	i	i	i
Cc1ccc(C(=O)CSc2nc3ccccc3c(=O)[nH]2)cc1C	48.4	i	i	i	i	i
Cc1ccc(C)c(OCCCNCc2ccccc2)c1	i	i	i	i	i	i
Cc1sc(NC(=O)c2ccc(Cl)s2)c(C(N)=O)c1C	47	i	i	i	i	i
COc1ccc(NC(=O)c2ccc3[nH]c(C)c(C)c3c2)c(OC)c1	50	i	i	i	i	i
O=C(NC1CC1)c1ccc2c(c1)N(Cc1ccc(Cl)cc1)CCS2	45.7	i	i	i	i	i
O=C1NC[C@@H](c2ccccc2)OC(=O)[C@@H](Cc2ccc(F)cc2)C/C=C\C[C@@H]1CC(=O)N(CCO)Cc1ccccc1	i	69	nt	i	i	38
O=C(CCN1C(=O)/C(=C\c2ccccc2F)SC1=S)N1CCOCC1	nt	i	nt	nt	nt	i
COC(=O)C1=C[C@@H](C(=O)OC)[C@@H]2C3=C(C(=O)C2(C)C)[C@H](c2ccccc2)[C@@H]2C(=O)N(C)C(=O)[C@@H]2[C@@H]3C1	i	i	nt	i	i	i
O=C(COc1cccc(F)c1)N[C@@H](Cc1ccccc1)c1nc2ccccc2[nH]1	60.6	i	i	i	i	i
CCCCOc1ccc(-c2cn3ccccc3n2)cc1[N+](=O)[O-]	i	i	i	i	i	i
O=C(Nc1ccc(N2CCCCC2)c(Cl)c1)c1ccc(N2CCOCC2)c([N+](=O)[O-])c1	i	i	i	i	i	i
COc1ccc(OC)c(NC(=O)c2ccccc2NS(=O)(=O)c2cccc3cccnc23)c1	63.9	i	i	i	i	i
CC(C)NC(=O)Nc1cccc2c1O[C@H](CN(C)C(=O)Nc1ccccc1)[C@@H](C)CN([C@H](C)CO)C2=O	i	i	nt	i	i	i
O=C(Nc1ccc(Cl)c(C(F)(F)F)c1)[C@@H]1CC=C[C@@H]2CCN(C3CC3)C(=O)[C@@H]21	62	i	nt	i	i	i
COc1cc(CNc2ccc(N3CCN(C(C)=O)CC3)cc2)ccc1OCc1ccccc1	i	i	i	i	i	i
COc1ccc(CCNC(=O)CCC(=O)N2CCOc3ccccc32)cc1OC	i	i	i	i	i	i
COc1cc(-c2nc(-c3cccc(C(F)(F)F)c3)no2)cc(OC)c1OC	i	i	i	i	i	i
Cc1cccc(C(=O)OCC(=O)Nc2c(C)n(C)n(-c3ccccc3)c2=O)c1O	i	i	nt	i	i	i
COc1cccc(N2C(=O)CN(Cc3cc(OC)c(OC)c(OC)c3)C2=S)c1	i	i	i	i	i	i
COc1cc(NC(=O)c2ccco2)ccc1NC(=O)C(C)C	i	i	i	i	i	i
CC(C)CC(=O)N=Nc1c(O)[nH]c2ccccc12	53	i	i	i	i	i
O=C(c1cc(-c2ccccc2)nn1-c1ccccc1)N1CCN(S(=O)(=O)c2c(F)cccc2F)CC1	i	i	nt	i	i	i
